Test results as given in paper PMC3557599 (Toxicology and applied pharmacology, 2012).
Read-outs that look alike come from different tables or passages of the source.

Assays:
[1] = Reaction with GSH in the presence of filtered rat liver cytosol; format: in vitro ADME; details: for Half-life +GSH + Cytosol: 0.459 mM compound, 1.53 mM GSH, filtered rat liver cytosol 2 mg/mL, 37°C; for reduction of half-life in the presence of liver cytosol: +GSH + cytosol vs +GSH alone
Procedure, shortened: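 Rat liver cytosol came from male Sprague-Dawley rats (180–225 g). It was filtered three times through centrifugal filters with pH 7.4 phosphate buffer to strip GSH and small molecules, and protein was measured by Lowry. Test compound (0.459 mM), GSH (1.53 mM) and cytosol (2 mg/mL) were incubated at 37°C. Aliquots were taken every 2.5 or 5 min, TFA-acidified, and run on C18 HPLC with UV detection. Diastereomer half-lives came from first-order kinetics.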

rats = details: 230 µmol/kg b.w. ref Lash et al., 1994; cited from earlier work
[2] = test system: isolated rat renal proximal tubule cells; details: cited from earlier work
[3] = ref Commandeur et al., 1991; cited from earlier work
kidneys of male rats = assay: Kidney histopathology, grading of tubular necrosis in inner and outer zone; format: in vivo, rat; details: 230 µmol/kg b.w. i.p., 24 h post treatment
[4] = Reactivity toward GSH in phosphate buffer pH 7.4 at 37°C; format: physicochemical
Procedure, shortened: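 Test compound (0.459 mM) and GSH (1.53 mM) were incubated in 0.1 M KH2PO4/0.1 M KCl/5 mM Na2EDTA, pH 7.4, in a shaking bath at 37°C. Aliquots were taken every 5–10 min for up to 60 min and TFA-acidified. Analysis was C18 HPLC with an acetonitrile/0.1% TFA gradient, reading UV 220 nm for sulfoxide loss and 260 nm for products. Diastereomer half-lives came from first-order kinetics. Conjugates (3 mM compound, 10 mM GSH, 1 h) were isolated and identified by positive-ESI LC/MS-TOF.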

male Sprague-Dawley rats = format: in vivo, rat; details: 230 µmol/kg b.w. i.p.; for BUN levels compared to control (saline-treated) rats / AST and ALT levels: 24 h after dosing; for AST and ALT levels: vs saline-treated rats; for Urine protein/creatinine ratio: vs saline; for urine volume: saline-treated rats 0.20 ± 0.04 dL; for nephrotoxicity based on the biochemical endpoints assayed: equimolar comparison

Compound | Half-life +GSH + Cytosol [1] [min] | reduction of half-life in the presence of liver cytosol [1] [fold] | kidney region primarily affected by lesions (kidneys of male rats) | reaction with GSH (formation of glutathione conjugates) [4] | BUN levels compared to control (saline-treated) rats (male Sprague-Dawley rats) | further results
CC(=O)N[C@@H](C[S+]([O-])C(Cl)=CCl)C(=O)O (single isomer, unassigned) [NA-DCVCS I, N-acetyl-S-(1,2-dichlorovinyl)-L-cysteine sulfoxide] | 5.4 | 2 | – | – | – | –
CC(=O)N[C@@H](C[S+]([O-])C(Cl)=CCl)C(=O)O (single isomer, unassigned) [NA-DCVCS II, N-acetyl-S-(1,2-dichlorovinyl)-L-cysteine sulfoxide] | 2.3 | 10 | – | – | – | –
N[C@@H](CSC(Cl)=CCl)C(=O)O [DCVC, S-(1,2-dichlorovinyl)-L-cysteine] | – | – | – | – | – | kidney histopathology (rats): scattered, patchy foci of tubular necrosis
CC(=O)N[C@@H](CSC(Cl)=CCl)C(=O)O [NA-DCVC, N-Acetyl-S-(1,2-dichlorovinyl)-L-cysteine] | – | – | cortico-medullary proximal tubules (S2–S3 segments) | not reactive with GSH | approximately 3 fold | cytotoxicity ([2]; isolated rat proximal tubule cells ref Commandeur et al., 1991): less cytotoxic then DCVC; mutagenicity in the Ames test [3]: strong mutagen; Urinary excretion of glucose over 24 h compared to saline-treated rats (male Sprague-Dawley rats): 113 fold; AST and ALT levels (male Sprague-Dawley rats): not different from saline-treated rats; Urine protein/creatinine ratio (male Sprague-Dawley rats; 24 h urine): elevated; urine volume (male Sprague-Dawley rats; 24 h urine): 0.32 ± 0.11 dL; nephrotoxicity based on the biochemical endpoints assayed (male Sprague-Dawley rats): less nephrotoxic than DCVCS
CC(=O)N[C@@H](C[S+]([O-])C(Cl)=CCl)C(=O)O (stereo partly drawn) [NA-DCVCS, N-acetyl-S-(1,2-dichlorovinyl)-L-cysteine sulfoxide] | – | – | cortico-medullary proximal tubules (S2–S3 segments) | the corresponding glutathione conjugates were detected | approximately 3 fold | cytotoxicity ([2]; isolated rat renal proximal tubule cells ref Werner et al., 1996): more cytotoxic than NA-DCVC; Urinary excretion of glucose over 24 h compared to saline-treated rats (male Sprague-Dawley rats): 89 fold; AST and ALT levels (male Sprague-Dawley rats): not different from saline-treated rats; Urine protein/creatinine ratio (male Sprague-Dawley rats; 24 h urine): elevated; nephrotoxicity based on the biochemical endpoints assayed (male Sprague-Dawley rats): less nephrotoxic than DCVCS
S-(1,2-dichlorovinyl)-L-cysteine sulfoxide [DCVCS I, reference compound] | 1.4 | 10 | – | – | – | –
S-(1,2-dichlorovinyl)-L-cysteine sulfoxide [DCVCS II, reference compound] | 3.1 | 2 | – | – | – | –
S-(1,2-dichlorovinyl)-L-cysteine sulfoxide [DCVCS, reference compound] | – | – | outer cortical proximal tubules (S1–S2 segments) | the corresponding glutathione conjugates were detected | 7 fold | anuric rats (male Sprague-Dawley rats; 24 h): two out of the four; Glucose excretion (male Sprague-Dawley rats; 24 h urine, rats anuric or producing little urine): not different than saline-treated rats; urine volume (male Sprague-Dawley rats; 24 h urine): 0.05 ± 0.07 dL
